This passage reports Control and Toxicity results from ChEMBL document CHEMBL1131570, “2,5-bis[4-(N-alkylamidino)phenyl]furans as anti-Pneumocystis carinii agents” (J Med Chem, 1998).

Data set [1] relates to Rattus norvegicus. As to the kind of experiment: The cysts/g of lung (% of control ) is calculated at a dose of 10.8 umol/kg/day against Pneumocystis carinii in rats. The format is functional. The procedure, abridged:
(§1)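 Rat *P. carinii* pneumonia model: furan dications given intravenously; lung cysts counted per g of lung tissue and expressed relative to pooled saline-treated control rats.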

Data set [2] is described as follows: Toxicity at a dose of 0.5 umol/kg/day against Pneumocystis carinii in rats. Particulars: rat, in vivo.
Data set [3] deals with Rattus norvegicus. Description: The cysts/g of lung (% of control ) is calculated at a dose of 0.5 umol/kg/day against Pneumocystis carinii in rats. The format is functional. The procedure, abridged:
as §1

Data set [4] is described as follows: Toxicity at a dose of 10.8 umol/kg/day against Pneumocystis carinii in rats. Particulars: rat, in vivo.
Data set [5] can be described thus: Toxicity at a dose of 10 umol/kg/day against Pneumocystis carinii in rats. Conditions: rat, in vivo.
Data set [6] has as its system Rattus norvegicus. Description: The cysts/g of lung (% of control ) is calculated at a dose of 10 umol/kg/day against Pneumocystis carinii in rats. The format is functional. Summed up: as §1
Data set [7] deals with Rattus norvegicus. As to the kind of experiment: The cysts/g of lung (% of control ) is calculated at a dose of 0.2 umol/kg day against Pneumocystis carinii in rats. The class given is functional. The procedure, abridged: as §1
Data set [8] concerns Rattus norvegicus. Description: The cysts/g of lung (% of control ) is calculated at a dose of 9.4 umol/kg day against Pneumocystis carinii in rats. The format is functional. Summed up: as §1
Data set [9] has as its system Rattus norvegicus. As to the kind of experiment: The cysts/g of lung (% of control ) is calculated at a dose of 1.9 umol/kg day against Pneumocystis carinii in rats. The format is functional. Summed up: as §1
A short description of data set [10]: Toxicity at a dose of 0.9 umol/kg day against Pneumocystis carinii in rats. Particulars: rat, in vivo.
Data set [11] in a line: Toxicity at a dose of 1.9 umol/kg day against Pneumocystis carinii in rats. Particulars: rat, in vivo.
The test system of data set [12] is Rattus norvegicus. As to the kind of experiment: The cysts/g of lung (% of control ) is calculated at a dose of 0.9 umol/kg day against Pneumocystis carinii in rats. The class given is functional. The procedure, abridged:
as §1

Data set [13] in a line: Toxicity at a dose of 0.2 umol/kg day against Pneumocystis carinii in rats. Particulars: rat, in vivo.
Data set [14] deals with Rattus norvegicus. As to the kind of experiment: The cysts/g of lung (% of control ) is calculated at a dose of 10.6 umol/kg/day against Pneumocystis carinii in rats. The format is functional. Summed up:
as §1

Data set [15] in a line: Toxicity at a dose of 0.2 umol/kg/day against Pneumocystis carinii in rats. Particulars: rat, in vivo.
Data set [16] in a line: Toxicity at a dose of 10.6 umol/kg/day against Pneumocystis carinii in rats. Conditions: rat, in vivo.
For data set [17], the system named is Rattus norvegicus. Description: The cysts/g of lung (% of control ) is calculated at a dose of 0.2 umol/kg/day against Pneumocystis carinii in rats. The format is functional. Summed up:
as §1

Data set [18] concerns Rattus norvegicus. As to the kind of experiment: The cysts/g of lung (% of control ) is calculated at a dose of 10.4 umol/kg/day against Pneumocystis carinii in rats. The format is functional. Summed up: as §1
The nature of data set [19]: Toxicity at a dose of 10.4 umol/kg/day against Pneumocystis carinii in rats. Conditions: rat, in vivo.
A short description of data set [20]: Toxicity at a dose of 22.0 umol/kg/day against Pneumocystis carinii in rats;. Conditions: rat, in vivo.
A short description of data set [21]: Toxicity at a dose of 13.3 umol/kg/day against Pneumocystis carinii in rats. Particulars: rat, in vivo.
In data set [22] the test system is Rattus norvegicus. As to the kind of experiment: The cysts/g of lung (% of control ) is calculated at a dose of 22.0 umol/kg/day against Pneumocystis carinii in rats. The format is functional. Summed up:
as §1

Data set [23] deals with Rattus norvegicus. As to the kind of experiment: The cysts/g of lung (% of control ) is calculated at a dose of 13.3 umol/kg/day against Pneumocystis carinii in rats. The class given is functional. Summed up: as §1
For data set [24], the system named is Rattus norvegicus. As to the kind of experiment: The cysts/g of lung (% of control ) is calculated at a dose of 2.2 umol/kg/day against Pneumocystis carinii in rats. The format is functional. Summed up:
as §1

Data set [25] has as its system Rattus norvegicus. As to the kind of experiment: The cysts/g of lung (% of control ) is calculated at a dose of 1.1 umol/kg/day against Pneumocystis carinii in rats. The format is functional. The procedure, abridged:
as §1

The nature of data set [26]: Toxicity at a dose of 1.1 umol/kg / day against Pneumocystis carinii in rats. Conditions: rat, in vivo.
Data set [27] is described as follows: Toxicity at a dose of 2.2 umol/kg /day against Pneumocystis carinii in rats. Conditions: rat, in vivo.
The test system of data set [28] is Rattus norvegicus. Description: The cysts/g of lung (% of control ) is calculated at a dose of 0.2 umol/kg /day against Pneumocystis carinii in rats. The class given is functional. The procedure, abridged:
as §1

For data set [29], the system named is Rattus norvegicus. Description: The cysts/g of lung (% of control ) is calculated at a dose of 9.7 umol/kg/day against Pneumocystis carinii in rats. The class given is functional. The procedure, abridged:
as §1

A short description of data set [30]: Toxicity at a dose of 9.7 umol/kg/day against Pneumocystis carinii in rats;. Particulars: rat, in vivo.
A short description of data set [31]: Toxicity at 10.4 a dose of umol/kg/day against Pneumocystis carinii in rats. Conditions: rat, in vivo.
In data set [32] the test system is Rattus norvegicus. Description: The cysts/g of lung (% of control ) is calculated at a dose of 9.9 umol/kg/day against Pneumocystis carinii in rats. The class given is functional. Summed up: as §1
A short description of data set [33]: Toxicity at a dose of 1.0 umol/kg/day against Pneumocystis carinii in rats. Particulars: rat, in vivo.
The test system of data set [34] is Rattus norvegicus. As to the kind of experiment: The cysts/g of lung (% of control ) is calculated at a dose of 1.0 umol/kg/day against Pneumocystis carinii in rats. The class given is functional. Summed up:
as §1

The nature of data set [35]: Toxicity at a dose of 9.1 umol/kg/day against Pneumocystis carinii in rats. Conditions: rat, in vivo.
The test system of data set [36] is Rattus norvegicus. As to the kind of experiment: The cysts/g of lung (% of control ) is calculated at a dose of 0.9 umol/kg/day against Pneumocystis carinii in rats. The format is functional. The procedure, abridged:
as §1

A short description of data set [37]: Toxicity at a dose of 0.9 umol/kg/day against Pneumocystis carinii in rats. Conditions: rat, in vivo.
The test system of data set [38] is Rattus norvegicus. As to the kind of experiment: The cysts/g of lung (% of control ) is calculated at a dose of 9.1 umol/kg/day against Pneumocystis carinii in rats. The format is functional. The procedure, abridged: as §1
Data set [39] has as its system Rattus norvegicus. As to the kind of experiment: The cysts/g of lung (% of control ) is calculated at a dose of 0.03 umol/kg /day against Pneumocystis carinii in rats. The format is functional. The procedure, abridged: (§2)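 P. carinii-infected rats dosed intravenously with the furan dication. Cysts were counted per g of lung tissue and expressed as % of the mean count of pooled saline-treated controls (n = 142).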

Data set [40] deals with Rattus norvegicus. As to the kind of experiment: The cysts/g of lung (% of control ) is calculated at a dose of 2.7 umol/kg/day against Pneumocystis carinii in rats. The format is functional. The procedure, abridged:
as §2

The nature of data set [41]: Toxicity at a dose of 0.3 umol/kg/day against Pneumocystis carinii in rats. Conditions: rat, in vivo.
Data set [42] in a line: Toxicity at a dose of 2.7 umol/kg/day against Pneumocystis carinii in rats. Conditions: rat, in vivo.
For data set [43], the system named is Rattus norvegicus. As to the kind of experiment: The cysts/g of lung (% of control ) is calculated at a dose of 0.3 umol/kg /day against Pneumocystis carinii in rats. The format is functional. The procedure, abridged: as §2
Data set [44] in a line: Toxicity at a dose of 0.03 umol/kg/day against Pneumocystis carinii in rats. Particulars: rat, in vivo.
Data set [45] deals with Rattus norvegicus. As to the kind of experiment: The cysts/g of lung (% of control ) is calculated at a dose of 4.8 umol/kg/day against Pneumocystis carinii in rats. The class given is functional. Summed up: as §1

Regarding `N=C(NCC1CC1)c1ccc(-c2ccc(-c3ccc(C(=N)NCC4CC4)cc3)o2)cc1`, the results for the Control with Rattus norvegicus [1] and with Rattus norvegicus [3] were 0.24% and 3.25%, respectively. In addition, the Toxicity in [2] and in data set [4] was 0 each time.
Consider `CC(C)CNC(=N)c1ccc(-c2ccc(-c3ccc(C(=N)NCC(C)C)cc3)o2)cc1`, for which, in [5], the Toxicity is reported as 0. Besides, the Control with Rattus norvegicus [6] was 2.2%.
As to `N=C(NC1CCCC1)c1ccc(-c2ccc(-c3ccc(C(=N)NC4CCCC4)cc3)o2)cc1`, the Control in the data set with Rattus norvegicus [7] is listed as 93.5%; with Rattus norvegicus [8], 0.03%; with Rattus norvegicus [9], 0.08%; in the data set with Rattus norvegicus [12] it was 0.11%. In addition, the Toxicity in [10], in [11] and in [13] was 0 in each case.
Take `CCCNC(=N)c1ccc(-c2ccc(-c3ccc(C(=N)NCCC)cc3)o2)cc1`: the Control in the data set with Rattus norvegicus [14] is reported as 0.08%; in the data set with Rattus norvegicus [17] it was 107.83%. Besides, the Toxicity in data set [15] and in data set [16] was 0 in each case.
Turning to `N=C(NCCO)c1ccc(-c2ccc(-c3ccc(C(=N)NCCO)cc3)o2)cc1`, the Control in the data set with Rattus norvegicus [18] is listed as 0.6%. The same compound gave a Toxicity in data set [19] of 0.
For `N=C(N)c1ccc(OCCCCCOc2ccc(C(=N)N)cc2)cc1` [PENTAMIDINE], the Toxicity result is given as “Local toxicity” in data set [20] and 0 in data set [21]. Besides, the figures for the Control in the data set on Rattus norvegicus [22] and with Rattus norvegicus [23] were 1.46% and 0.61%, respectively.
For `CC(C)NC(=N)c1ccc(-c2ccc(-c3ccc(C(=N)NC(C)C)cc3)o2)cc1`, the Control with Rattus norvegicus [1] was 0.2%; in the data set on Rattus norvegicus [24], 8.41%; with Rattus norvegicus [25], 11.73%; in the data set with Rattus norvegicus [28], 169%. Moreover, the Toxicity in data set [15], in data set [26], in data set [27] and in [4] was 0 each time.
For `CC(C)CC/N=C(\N)c1ccc(-c2ccc(-c3ccc(/C(N)=N/CCC(C)C)cc3)o2)cc1`, the Control in the data set with Rattus norvegicus [29] is given as 2.38%. Also, in data set [30], the Toxicity worked out at 0.
With `CC/N=C(\N)c1ccc(-c2ccc(-c3ccc(/C(N)=N/CC)cc3)o2)cc1`, the Control with Rattus norvegicus [18] is listed as 0.05%. The same compound had a Toxicity in [31] of 0.
As for `C/N=C(\N)c1ccc(-c2ccc(-c3ccc(/C(N)=N/C)cc3)o2)cc1`, the Control with Rattus norvegicus [14] was 0.16%; in the data set with Rattus norvegicus [17], 85.37%. This compound also yielded a Toxicity in data set [15] of 0.
With `N=C(NC1CC1)c1ccc(-c2ccc(-c3ccc(C(=N)NC4CC4)cc3)o2)cc1`, the Control in the data set on Rattus norvegicus [1] is on record as 0.03%; with Rattus norvegicus [17], 129%. For the same compound, the Toxicity in data set [15] came out at 0.
For the compound `N=C(NC1CCC1)c1ccc(-c2ccc(-c3ccc(C(=N)NC4CCC4)cc3)o2)cc1`, the Control with Rattus norvegicus [32] is 0.05%; in the data set on Rattus norvegicus [34] it was 0.67%. The Toxicity in data set [33] stood at 0.
Consider `N=C(NC1CCCCC1)c1ccc(-c2ccc(-c3ccc(C(=N)NC4CCCCC4)cc3)o2)cc1`, for which the Toxicity in data set [35] and in data set [37] was 0 throughout. In addition, the Control is 26.28% in the data set on Rattus norvegicus [36] and 0.02% in the data set with Rattus norvegicus [38].
For the compound `N=C(N)c1ccc(-c2ccc(-c3ccc(C(=N)N)cc3)o2)cc1` [FURAMIDINE], the Control is reported as 21.97% in the data set with Rattus norvegicus [39], 5.65% with Rattus norvegicus [40] and 5.38% in the data set with Rattus norvegicus [43]. Moreover, the Toxicity in data set [41], in data set [42] and in data set [44] was 0 in each case.
With `CCC(CC)NC(=N)c1ccc(-c2ccc(-c3ccc(C(=N)NC(CC)CC)cc3)o2)cc1`, the Control in the data set on Rattus norvegicus [45] is on record as 24.43%.
For the compound `N=C(NCC1CCCCC1)c1ccc(-c2ccc(-c3ccc(C(=N)NCC4CCCCC4)cc3)o2)cc1`, the Control in the data set with Rattus norvegicus [14] is on record as 43.9%. Moreover, the Toxicity in data set [16] is recorded as 0.
